Measurements reported in paper PMC11268778 (International Journal of Nanomedicine, 2024).

What was measured:
[1] = Encapsulation; format: physicochemical; settings: estimated from FITC signals of supernatants of broken minus un-broken NPs
In short: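 PLGA (5 mg/mL in acetonitrile) containing FITC-labelled peptide was injected at 2 mL/min into 0.1% PVA and stirred 48 h. Particles were washed three times (15,000 rpm, 10 min) and freeze-dried. 1 mg NPs was disrupted in 50% DMSO/0.5% SDS/0.1 M NaOH for 1 h. FITC was read at 488/520 nm against a free-peptide calibration line. Surface-adsorbed fraction = broken minus unbroken supernatant signal. Triplicate.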

[2] = In vitro release from PLGA-NPs; format: physicochemical; settings: 1 mg NPs in 1.5 mL PBS pH 7.2, 37 °C, FITC fluorescence, triplicate

Row | Substance | peptide adsorbed on the external surface of NPs [1] | peptide released from PLGA-NPs at 0.5 h [2]
1 | βAla-G-βAla-QL-PEG-AAFAARA [Ctrl PEG] | ~ 63% | –
2 | βAla-G-βAla-QL-PEG-AAFAARAV [Ctrl PEG-Val] | – | 100%
